{"source": "ChEMBL document CHEMBL4014308", "about": "“Amphiphilic Tobramycin-Lysine Conjugates Sensitize Multidrug Resistant Gram-Negative Bacteria to Rifampicin and Minocycline” (J Med Chem, 2017)", "type_in_all_cases": "functional", "key": {"Pseudomonas aeruginosa [1]": {"tested_on": "Pseudomonas aeruginosa", "assay": "Potentiation of minocycline-induced antibacterial activity against multidrug/extremely drug-resistant/colistin-susceptible Pseudomonas aeruginosa isolate 100036 assessed as fold reduction in minocycline MIC at 4 ug/ml after 18 hrs by checkerboard assay relative to control", "outline": "(§1)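 Checkerboard in Mueller-Hinton broth, 10 × 7 matrix, with the adjuvant held at 4 µg/mL. Inoculum from a 0.5 McFarland suspension diluted 1:50; 18 h at 37 °C. Antibiotic MIC (lowest concentration with no growth) with adjuvant is compared with the antibiotic MIC alone, giving a fold reduction.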"}, "Acinetobacter baumannii [2]": {"tested_on": "Acinetobacter baumannii", "assay": "Synergistic antibacterial activity against multidrug-resistant Acinetobacter baumannii AB027 after 18 hrs in presence of rifampicin by checkerboard assay", "conditions": "AB027, 18 h", "outline": "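Checkerboard in MHB with a 10 × 7 matrix: antibiotic serially diluted along one axis, adjuvant along the other. Inoculum was a 1:50 dilution of a 0.5 McFarland suspension, incubated 18 h at 37 °C and read on a plate reader. Each FIC is the concentration in a no-growth well divided by the MIC alone; FIC index is their sum, with ≤0.5 taken as synergy.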"}, "Pseudomonas aeruginosa [3]": {"tested_on": "Pseudomonas aeruginosa", "assay": "Antibacterial activity against Pseudomonas aeruginosa PAO1 after 18 hrs by microtiter dilution assay", "conditions": "PAO1, 18 h", "outline": "(§2)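 Broth microdilution following CLSI guidelines. An overnight culture was adjusted to 0.5 McFarland in saline, then diluted 1:50 in Mueller-Hinton broth. This inoculum was added in equal volume to 2-fold serial dilutions of agent in MHB and incubated 18 h at 37 °C. MIC was the lowest concentration with no visible growth.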"}, "Escherichia coli [4]": {"tested_on": "Escherichia coli", "assay": "Antibacterial activity against amikacin-resistant Escherichia coli isolate CAN-ICU 63074 after 18 hrs by microtiter dilution assay", "conditions": "isolate CAN-ICU 63074, 18 h", "outline": "as §2"}, "Pseudomonas aeruginosa [5]": {"tested_on": "Pseudomonas aeruginosa", "assay": "Potentiation of minocycline-induced antibacterial activity against multidrug/extremely drug-resistant/colistin-susceptible Pseudomonas aeruginosa isolate P264-104354 assessed as fold reduction in minocycline MIC at 4 ug/ml after 18 hrs by checkerboard assay relative to control", "outline": "as §1"}, "Pseudomonas aeruginosa [6]": {"tested_on": "Pseudomonas aeruginosa", "assay": "Potentiation of novobiocin-induced antibacterial activity against Pseudomonas aeruginosa PAO1 at 4 ug/ml after 18 hrs by checkerboard assay"}, "Pseudomonas aeruginosa [7]": {"tested_on": "Pseudomonas aeruginosa", "assay": "Synergistic antibacterial activity against Pseudomonas aeruginosa PAO1 after 18 hrs in presence of chloramphen by checkerboard assay", "conditions": "PAO1, 18 h", "outline": "(§3)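 Checkerboard in MHB: antibiotic diluted along one axis and adjuvant along the other (10 × 7 matrix). Inoculum was a 1:50 dilution in MHB of a 0.5 McFarland saline suspension; incubated 18 h at 37 °C. Each FIC = concentration in the no-growth well divided by the MIC alone; FIC index = sum of both FICs. ≤0.5 synergy, 0.5–4 no interaction, ≥4 antagonism.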"}, "Pseudomonas aeruginosa [8]": {"tested_on": "Pseudomonas aeruginosa", "assay": "Potentiation of rifampicin-induced antibacterial activity against multidrug/extremely drug-resistant/colistin-susceptible Pseudomonas aeruginosa isolate P259-96918 at 4 ug/ml after 18 hrs by checkerboard assay", "outline": "(§4)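 Checkerboard in Mueller-Hinton broth: antibiotic serially diluted along one axis and adjuvant along the other (10 × 7 matrix). Inoculum from a 0.5 McFarland saline suspension diluted 1:50 in MHB; 18 h at 37 °C, then plate read. MIC is the lowest concentration with no growth. FIC of each agent is its concentration in a no-growth well divided by its MIC alone; FIC index is the sum of both. FIC index ≤0.5 counts as synergy.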"}, "Acinetobacter baumannii [9]": {"tested_on": "Acinetobacter baumannii", "assay": "Antibacterial activity against Acinetobacter baumannii isolate CAN-ICU 63169 after 18 hrs by microtiter dilution assay", "conditions": "isolate CAN-ICU 63169, 18 h", "outline": "(§5)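 Broth microdilution per CLSI. Overnight culture adjusted to 0.5 McFarland in saline, diluted 1:50 in Mueller-Hinton broth, and added to an equal volume of 2-fold serial compound dilutions in MHB. Incubated 18 h at 37 °C. MIC taken as the lowest concentration with no visible growth.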"}, "Acinetobacter baumannii [10]": {"tested_on": "Acinetobacter baumannii", "assay": "Antibacterial activity against multidrug-resistant Acinetobacter baumannii AB031 after 18 hrs by microtiter dilution assay", "conditions": "AB031, 18 h", "outline": "as §2"}, "Pseudomonas aeruginosa [11]": {"tested_on": "Pseudomonas aeruginosa", "assay": "Synergistic antibacterial activity against Pseudomonas aeruginosa PAO1 after 18 hrs in presence of amikacin by checkerboard assay", "conditions": "PAO1, 18 h", "outline": "as §3"}, "Pseudomonas aeruginosa [12]": {"tested_on": "Pseudomonas aeruginosa", "assay": "Antibacterial activity against multidrug/extremely drug-resistant/colistin-susceptible Pseudomonas aeruginosa isolate P264-104354 after 18 hrs by microtiter dilution assay", "conditions": "isolate P264-104354, 18 h", "outline": "as §2"}, "Pseudomonas aeruginosa [13]": {"tested_on": "Pseudomonas aeruginosa", "assay": "Potentiation of ceftazidime-induced antibacterial activity against Pseudomonas aeruginosa PAO1 at 4 ug/ml after 18 hrs by checkerboard assay", "outline": "as §4"}, "Klebsiella pneumoniae": {"tested_on": "Klebsiella pneumoniae", "assay": "Antibacterial activity against multidrug-resistant Klebsiella pneumoniae 116381 after 18 hrs by microtiter dilution assay", "conditions": "Klebsiella pneumoniae, 116381, 18 h", "outline": "as §2"}, "Acinetobacter baumannii [14]": {"tested_on": "Acinetobacter baumannii", "assay": "Antibacterial activity against multidrug-resistant Acinetobacter baumannii AB030 after 18 hrs by microtiter dilution assay", "conditions": "AB030, 18 h", "outline": "as §2"}, "Pseudomonas aeruginosa [15]": {"tested_on": "Pseudomonas aeruginosa", "assay": "Potentiation of minocycline-induced antibacterial activity against Pseudomonas aeruginosa PAO1 at 4 ug/ml after 18 hrs by checkerboard assay", "outline": "as §4"}, "Pseudomonas aeruginosa [16]": {"tested_on": "Pseudomonas aeruginosa", "assay": "Potentiation of minocycline-induced antibacterial activity against multidrug/extremely drug-resistant/colistin-susceptible Pseudomonas aeruginosa isolate 100036 at 4 ug/ml after 18 hrs by checkerboard assay", "outline": "as §4"}, "Escherichia coli [17]": {"tested_on": "Escherichia coli", "assay": "Antibacterial activity against Escherichia coli ATCC 25922 after 18 hrs by microtiter dilution assay", "conditions": "ATCC 25922, 18 h", "outline": "as §2"}, "Pseudomonas aeruginosa [18]": {"tested_on": "Pseudomonas aeruginosa", "assay": "Potentiation of kanamycin A-induced antibacterial activity against Pseudomonas aeruginosa PAO1 at 4 ug/ml after 18 hrs by checkerboard assay", "outline": "as §4"}, "Acinetobacter baumannii [19]": {"tested_on": "Acinetobacter baumannii", "assay": "Potentiation of minocycline-induced antibacterial activity against multidrug-resistant Acinetobacter baumannii AB031 at 4 ug/ml after 18 hrs by checkerboard assay", "outline": "as §4"}, "Pseudomonas aeruginosa [20]": {"tested_on": "Pseudomonas aeruginosa", "assay": "Potentiation of rifampicin-induced antibacterial activity against multidrug/extremely drug-resistant/colistin-resistant Pseudomonas aeruginosa isolate 91433 at 4 ug/ml after 18 hrs by checkerboard assay", "outline": "as §4"}, "Enterococcus faecalis": {"tested_on": "Enterococcus faecalis", "assay": "Antibacterial activity against Enterococcus faecalis ATCC 29212 after 18 hrs by microtiter dilution assay", "conditions": "ATCC 29212, 18 h", "outline": "as §5"}, "Pseudomonas aeruginosa [21]": {"tested_on": "Pseudomonas aeruginosa", "assay": "Antibacterial activity against multidrug/extremely drug-resistant/colistin-resistant Pseudomonas aeruginosa isolate 91433 after 18 hrs by microtiter dilution assay", "conditions": "isolate 91433, 18 h", "outline": "as §2"}, "Pseudomonas aeruginosa [22]": {"tested_on": "Pseudomonas aeruginosa", "assay": "Synergistic antibacterial activity against Pseudomonas aeruginosa PAO1 after 18 hrs in presence of vancomycin by checkerboard assay", "conditions": "PAO1, 18 h", "outline": "as §3"}, "Pseudomonas aeruginosa [23]": {"tested_on": "Pseudomonas aeruginosa", "assay": "Potentiation of minocycline-induced antibacterial activity against multidrug/extremely drug-resistant/colistin-susceptible Pseudomonas aeruginosa isolate P259-96918 assessed as fold reduction in minocycline MIC at 4 ug/ml after 18 hrs by checkerboard assay relative to control", "outline": "as §1"}, "Pseudomonas aeruginosa [24]": {"tested_on": "Pseudomonas aeruginosa", "assay": "Potentiation of rifampicin-induced bactericidal activity against Pseudomonas aeruginosa PAO1 at 0.125 times antibacterial MIC after 90 mins", "outline": "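Combination time-kill in PAO1 (LB, 37 °C). Aliquots taken at 0–360 min, serially diluted in PBS, plated on LB agar, and CFU counted after 20 h at 37 °C.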"}, "Pseudomonas aeruginosa [25]": {"tested_on": "Pseudomonas aeruginosa", "assay": "Potentiation of minocycline-induced antibacterial activity against multidrug/extremely drug-resistant/colistin-susceptible Pseudomonas aeruginosa isolate P262-101856 assessed as fold reduction in minocycline MIC at 4 ug/ml after 18 hrs by checkerboard assay relative to control", "outline": "as §1"}}, "note": "Active and inactive are the calls of the source. The rule behind the calls is not given here."}
{"smiles": "Cl.Cl.Cl.Cl.Cl.Cl.Cl.NCCCC[C@H](N)C(=O)N(CCCCCCCCCCCCO[C@@H]1[C@@H](O[C@H]2O[C@H](CO)[C@@H](O)[C@H](N)[C@H]2O)[C@H](N)C[C@H](N)[C@H]1O[C@H]1O[C@H](CN)[C@@H](O)C[C@H]1N)Cc1c2ccccc2c(Cl)c2ccccc12", "values": [{"measurement": "fold change (FC)", "setting": "Pseudomonas aeruginosa [1]", "result": 32}, {"measurement": "MIC", "setting": "Acinetobacter baumannii [2]", "result": 8, "unit": "µg/mL"}, {"measurement": "MIC", "setting": "Pseudomonas aeruginosa [3]", "result": 32, "unit": "µg/mL"}, {"measurement": "MIC", "setting": "Escherichia coli [4]", "result": 16, "unit": "µg/mL"}, {"measurement": "fold change (FC)", "setting": "Pseudomonas aeruginosa [5]", "result": 128}, {"measurement": "fractional inhibitory concentration index (FICI)", "setting": "Pseudomonas aeruginosa [6]", "result": 0.071}, {"measurement": "MIC", "setting": "Pseudomonas aeruginosa [7]", "result": 4, "unit": "µg/mL"}, {"measurement": "fractional inhibitory concentration index (FICI)", "setting": "Pseudomonas aeruginosa [8]", "result": 0.039}, {"measurement": "MIC", "setting": "Acinetobacter baumannii [9]", "result": 128, "unit": "µg/mL"}, {"measurement": "MIC", "setting": "Acinetobacter baumannii [10]", "result": "16 to 32", "unit": "µg/mL"}, {"measurement": "MIC", "setting": "Pseudomonas aeruginosa [11]", "result": 2, "unit": "µg/mL"}, {"measurement": "MIC", "setting": "Pseudomonas aeruginosa [12]", "result": 32, "unit": "µg/mL"}, {"measurement": "fractional inhibitory concentration index (FICI)", "setting": "Pseudomonas aeruginosa [13]", "result": 0.563}, {"measurement": "MIC", "setting": "Klebsiella pneumoniae", "result": 256, "unit": "µg/mL"}, {"measurement": "MIC", "setting": "Acinetobacter baumannii [14]", "result": 64, "unit": "µg/mL"}, {"measurement": "fractional inhibitory concentration index (FICI)", "setting": "Pseudomonas aeruginosa [15]", "result": 0.094}, {"measurement": "fractional inhibitory concentration index (FICI)", "setting": "Pseudomonas aeruginosa [16]", "result": 0.094}, {"measurement": "MIC", "setting": "Escherichia coli [17]", "result": 32, "unit": "µg/mL"}, {"measurement": "fractional inhibitory concentration index (FICI)", "setting": "Pseudomonas aeruginosa [18]", "result": 1.016}, {"measurement": "fractional inhibitory concentration index (FICI)", "setting": "Acinetobacter baumannii [19]", "result": 0.625}, {"measurement": "fractional inhibitory concentration index (FICI)", "setting": "Pseudomonas aeruginosa [20]", "result": 0.5}, {"measurement": "MIC", "setting": "Enterococcus faecalis", "result": 16, "unit": "µg/mL"}, {"measurement": "MIC", "setting": "Pseudomonas aeruginosa [21]", "result": 8, "unit": "µg/mL"}, {"measurement": "MIC", "setting": "Pseudomonas aeruginosa [22]", "result": 4, "unit": "µg/mL"}, {"measurement": "fold change (FC)", "setting": "Pseudomonas aeruginosa [23]", "result": 64}, {"measurement": "Activity", "setting": "Pseudomonas aeruginosa [24]", "result": "Active"}, {"measurement": "fold change (FC)", "setting": "Pseudomonas aeruginosa [25]", "result": 128}]}
